Screening results as filed in PubChem BioAssay.
Sampled rows, rich in hits. Any-hit rate of the full collection: about 5.1%.
STAT1 act-1: STAT1 signaling activators, primary screen, cell-based, HTS, luciferase reporter. NIH 3T3 STAT1-luciferase reporter, IFN-gamma, luminescence; 100% = IFN-gamma alone, no compound. activation (% of control), % at 5.5 µM. hit rate 2.6% among 200,000;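 active = activation above the screen-wide mean activation plus 3 SD, cut at about 130% in these data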;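 note: raw ratio to IFN-gamma control signal so 100% means no change and 0% no light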
STAT3 inh: IL-6 driven STAT3 reporter inhibitors, primary screen, U3A cells, luciferase, luminescence, MLSCN library; AID 862, 2007; inhibition, % at 5.5 µM; hit rate 0.89% among 190,000; IL-6 STAT3-luciferase reporter; host cell line lacks STAT1;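 active = inhibition above the mean inhibition across all screened compounds plus 3 SD, cut at about 44% in these data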;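 note: 0% = DMSO only wells and 100% = 100 µM nifuroxazide control wells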
NF-kB neuron act: activators of NF-kB expression in neurons, primary screen, cell-based, HTS; hit rate 1.6% among 190,000; AID 1239, 2008; fold change at 12.5 µM; human neuronal cells, NF-kB reporter expression; stronger effect = higher value; in the data active = fold change above about 3.3
STAT3 act-1: IL-6 driven STAT3 reporter potentiators, primary screen, U3A cells, luciferase, luminescence, MLSCN library; IL-6 STAT3-luciferase reporter; 100% = signal with IL-6 EC80 alone; activation (% of control), % at 5.6 µM; hit rate 0.91% among 190,000;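 active = activation above the screen-wide mean of compound activation plus 3 SD, cut at about 130% in these data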;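 note: 0% = background luminescence of wells with medium and substrate only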
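Test system: human U3A cells carrying STAT3-luciferase construct; control set: IL-6-only wells as 100% reference; timing: compound pre-incubation 1 h before IL-6, then 6 h stimulation at 37 °C; also added: IL-6 stimulus at 33 ng/mL final; evaluation: % activation versus median of IL-6-stimulated wells; detection: reporter luminescence signal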
APP 5'UTR act: activators of APP 5'UTR luciferase reporter, primary screen, SH-SY5Y cells; activation, % at 2 µM; SH-SY5Y APP 5'UTR luciferase reporter, luminescence; zero percent = DMSO vehicle wells; AID 1276, 2008; hit rate 1% among 190,000;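 active = activation above a set limit, based on mean plus 3 SD of controls, cut at about 140% in these data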
STAT1 blocker: STAT1 signaling inhibitors, primary screen, cell-based, HTS, luciferase reporter; NIH 3T3 STAT1-luciferase reporter, IFN-gamma, luminescence; inhibition, % at 5.5 µM; hit rate 0.35% among 200,000;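 active = inhibition above a set limit, the mean inhibition across all tested compounds plus 3 SD, cut at about 34% in these data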;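 note: 0% = IFN-gamma with DMSO and 100% = IFN-gamma with 300 µM nifuroxazide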
STAT3 act-2: STAT3 reporter potentiators, retest of hits, confirmation, U3A cells, luciferase, luminescence. shares compounds with STAT3 act-1. IL-6 potentiation; U3A cells lack STAT1; 100 means same as IL-6 alone. potentiation (% of control), % at 5.7 µM. hit rate 64% among 1,200;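 active = percent activation of the STAT3 luciferase reporter above a set limit taken from the earlier primary screen, cut at about 130% in these data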;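 note: 0% = background signal of medium plus substrate and 100% = median of IL-6 with DMSO wells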
NFkB act 2: NF-kB reporter activators in human cells, counter-screen for STAT3 activator project | shares compounds with STAT3 act-1 | NF-kappaB reporter activation | activation (% of control), % at 5.7 µM | hit rate 11% among 1,200 | AID 1309, 2008; in the data active = activation above about 120%;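 note: reporter induced by TNF-alpha stimulation; 100% = median of stimulated DMSO wells and 0% = no signal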
STAT1 act-2: STAT1 reporter activators, IFN-gamma induced, counter-screen for STAT3 activator project, cell-based, NIH 3T3, luciferase luminescence. shares compounds with STAT3 act-1. NIH 3T3 STAT1-luciferase reporter. activation (% of control), % at 5.7 µM. hit rate 13% among 1,200;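 active = activation above the solvent-only control well mean plus 3 SD, set per screening run, cut at about 120% in these data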;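 note: 100% = IFN-gamma with DMSO median signal so 100% means no change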
An asterisk follows results filed as active; x = no result shown.

SMILES	STAT1 act-1	STAT3 inh	NF-kB neuron act	STAT3 act-1	APP 5'UTR act	STAT1 blocker	STAT3 act-2	NFkB act 2	STAT1 act-2
C/C(=N\Nc1nc2ccccc2s1)c1ccc(Br)s1	95	-22	1.3	126	17	3	x	x	x
CCOc1ccc(-c2cc(C(=O)NN=C3CCN(C)CC3)[nH]n2)cc1	104	11	1.2	95	-2	-2	x	x	x
Cc1ccc(CNC(=O)C2CC(c3ccccc3[N+](=O)[O-])=NO2)cc1 (stereo unspecified)	104	-52	0.98	156*	-4	-4	174*	108	112
Cc1cccc(S(=O)(=O)C(C#N)c2nc3ccccc3nc2N2CCCC2)c1 (stereo unspecified)	98	4	0.57	99	10	2	x	x	x
CCC(CC)NC(=O)c1cccc(NC(=O)C(C)C)c1	99	16	1.4	90	5	1	x	x	x
COc1ccc2[nH]c3nc(SCc4nnc(-c5ccccc5)o4)nnc3c2c1	104	27	1.1	85	4	-5	x	x	x
CCS(=O)(=O)Nc1c(C(=O)O)[nH]c2ccccc12	94	-71	1.3	164*	17	7	169*	102	97
CCOn1c(=O)c(-c2cc3ccccc3o2)[n+]([O-])c2ccccc21	123	-56	1.5	154*	16	-25	179*	128*	158*
CCCC1=Nc2cc(C(=O)NCCCOCC)ccc2Sc2ccccc21	118	-42	3	137*	-97	-21	114	156*	107
O=C(Nc1ccccc1)C1=C[C@H](c2ccc3c(c2)OCO3)C[C@H](OCc2ccc(CO)cc2)O1	110	x	0.95	x	12	-9	x	x	x
COc1ccc(OC)c2c1sc(=NC(=O)c1ccco1)n2C	105	-76	0.87	166*	6	-6	139*	105	105
CCn1c(SCC(=O)OC(C)C)nnc1-c1ccccc1OC	99	-3	0.97	108	9	-1	x	x	x
O=C(CN1CCC2(CC1)OCCO2)c1c[nH]c2ccccc12	102	-54	0.87	148*	12	-3	123	105	98
O=C(NCCN1CCOCC1)c1cc(-c2ccc(Cl)cc2)on1	96	8	1.7	97	-13	4	x	x	x
Cc1nc(Oc2ccc(S(=O)(=O)N3CCOCC3)cc2Cl)c2c3c(sc2n1)CCCC3	107	-4	1.2	104	6	-8	x	x	x
COC(=O)NNC(=O)c1ccccc1OC	99	-60	1.1	148*	-1	-2	166*	114	107
COC(=O)c1sccc1NC(=O)c1ccc(Cl)s1	98	-48	1.1	143*	12	1	176*	121*	108
Clc1ccsc1-c1ccnc(-n2cccc2)n1	105	-36	1.1	140*	22	-7	160*	108	108
CCCCCC(=O)Nc1nc(C)c(-c2csc(Nc3ccc(Cl)cc3)n2)s1	87	-60	1	148*	5	15	130	104	98
COC(=O)C1C(=O)C2=C(CC1C)Nc1ccccc1NC2c1ccc(C)s1 (stereo unspecified)	99	10	1	94	19	-1	x	x	x
Cc1cc(NC(=O)CCl)n(-c2nc3ccccc3s2)n1	102	-61	1.1	151*	43	-4	146*	106	99
COC(=O)CSc1ccc(S(=O)(=O)N2CCCCCC2)cc1[N+](=O)[O-]	99	-14	1.1	114	4	-1	x	x	x
O=c1oc2ccccc2c(O)c1/C=C1\C=Nc2ccccc21	95	-76	1.6	161*	4	6	152*	104	90
COc1ccc(C(=O)C2CCCN(Cc3c[nH]c4ccccc34)C2)c(OC)c1 (stereo unspecified)	90	-44	1.1	142*	-8	10	141*	104	100
Cc1ccc(NC(=O)c2ccc([N+](=O)[O-])o2)c(C)c1	108	23	2	85	7	-9	x	x	x
SMILES	STAT1 act-1	STAT3 inh	NF-kB neuron act	STAT3 act-1	APP 5'UTR act	STAT1 blocker	STAT3 act-2	NFkB act 2	STAT1 act-2
Clc1ccc(C2Nc3ccccc3-n3cccc32)cc1 (stereo unspecified)	96	-73	0.98	166*	5	5	160*	113	114
CNC(=O)/C(C#N)=C/c1ccc(-c2ccccc2[N+](=O)[O-])o1	112	19	1.7	87	-1	-13	x	x	x
COc1cc2[nH]c(=O)n(CCCCCC(=O)NCCc3c[nH]c4ccccc34)c(=O)c2cc1OC	101	7	1.1	98	-3	-1	x	x	x
CCc1c(C)sc(NC(=O)c2ccco2)c1C(=O)N1CCOCC1	97	-42	1.1	138*	9	-4	99	109	103
O=C(Nc1ccc2c(c1)CCC2)c1ccc(Br)o1	120	14	3.3	93	116	-21	x	x	x
C=CCSc1nnc(-c2cc3c(s2)-c2ccccc2CC3)o1	113	-55	1.7	151*	24	-15	145*	109	116
O=C(NCC1CCCO1)c1ccc(COc2ccc(F)cc2)o1 (stereo unspecified)	119	-44	1	138*	-17	-21	99	103	98
CCC(C)Nc1nc(-c2cccc(OC)c2O)nc2ccccc12 (stereo unspecified)	101	-7	0.4	113	-5	-2	x	x	x
CCN(CC)C(=O)CSC1=Nc2ccccc2C2=NC(Cc3c[nH]c4ccccc34)C(=O)N12 (stereo unspecified)	99	-39	1.2	137*	5	1	135*	101	101
Cn1c(O)c(C2=c3ccccc3=NC2=O)[nH]c1=S	88	-47	1.1	142*	1	13	155*	103	93
Cc1nn(C)cc1C(=O)Nc1cc(Oc2ccc(Cl)cc2)cc([N+](=O)[O-])c1	95	-10	1	106	-2	5	x	x	x
O=C1C2C3C=CC(C3)C2C(=O)N1CNc1ccccn1 (stereo unspecified)	101	-46	1	140*	28	-1	101	111	103
